Published values gathered from unrelated publications.
Compare with care: the assays were run in different laboratories.
Organism: Enterococcus faecalis
Read-out: microbial growth

Compound	assay	system	setting	MIC
CC1(C)S[C@@H]2[C@H](NC(=O)[C@H](N)c3ccccc3)C(=O)N2[C@H]1C(=O)O	broth dilution	ATCC29212		2 µg/mL
CCn1cc(C(=O)O)c(=O)c2cc(F)c(N3CCNCC3)cc21	broth dilution	ATCC14506	18 h	< 5 µg/mL
O=C(Nc1ccc2c(c1)OC(F)(F)O2)Nc1ccc(Cl)c(C(F)(F)F)c1				3 µM
Cc1ccc2nc(-c3cccc(O)c3)[nH]c2c1	broth dilution	ATCC29212		64 µg/mL
CC(C)Oc1c(NC(=O)c2ccc(NC(=O)[C@H](CC(N)=O)NC(=O)c3ccc(NC(=O)c4ccc(C#N)s4)cc3)cc2)ccc(C(=O)Nc2ccc(C(=O)O)cc2)c1O		ATCC29212		0.25 µg/mL
Cc1ccc(C)n1-c1ccc(-c2n[nH]c(=S)[nH]2)cc1	broth dilution	ATCC14506	18 h	4 µg/mL
CCn1cc(C(=O)O)c(=O)c2cc(F)c(N3CCNCC3)cc21	broth dilution	NCTC12697		4 µM
C/C=C(\C)c1cc(O)c(C)c(OC(=O)c2c(C)cc(O)c(Cl)c2O)c1	broth dilution	ATCC29212		8 µg/mL
Clc1ccc(Cn2c(-c3ccc(Cl)cc3)nc3ccccc32)cc1	broth dilution	ATCC29212		16 µg/mL
Cc1ccc(C)n1-c1ccc(-c2nnc(-c3ccccc3[N+](=O)[O-])[nH]2)cc1	broth dilution	ATCC14506	18 h	31.2 µg/mL
Cc1ccc2nc(-c3c4ccccc4cc4ccccc34)[nH]c2c1	broth dilution	ATCC29212		64 µg/mL
CN[C@H](CC(C)C)C(=O)N[C@H]1C(=O)N[C@@H](CC(N)=O)C(=O)N[C@H]2C(=O)N[C@H]3C(=O)N[C@H](C(=O)N[C@H](C(=O)O)c4cc(O)cc(O)c4-c4cc3ccc4O)[C@H](O)c3ccc(c(Cl)c3)Oc3cc2cc(c3O[C@@H]2O[C@H](CO)[C@@H](O)[C@H](O)[C@H]2O[C@H]2C[C@](C)(N)[C@H](O)[C@H](C)O2)Oc2ccc(cc2Cl)[C@H]1O	broth dilution	ATCC29212		2 µg/mL
Cc1ccc2nc(-c3ccco3)n(Cc3ccccc3)c2c1	broth dilution	ATCC29212		128 µg/mL
C/C(=C\c1ccc(C#N)cc1)C(=O)Nc1ccc(C(=O)N[C@@H](CC(N)=O)C(=O)Nc2ccc(C(=O)Nc3ccc(C(=O)Nc4ccc(C(=O)O)cc4)c(O)c3OC(C)C)cc2)cc1		ATCC29212		0.5 µg/mL
Cc1ccc(C)n1-c1ccc(-c2nnc(-c3ccc(O)cc3)[nH]2)cc1	broth dilution	ATCC14506	18 h	31.2 µg/mL
C/C=C(\C)c1cc(O)c(C)c(OC(=O)c2c(C)c(Cl)c(O)c(Cl)c2O)c1	broth dilution	ATCC29212		8 µg/mL
Cc1ccc(C)n1-c1ccc(C(=O)NNC=O)cc1	broth dilution	ATCC14506	18 h	31.2 µg/mL
C=CCn1c(-c2ccc(OC)c(OC)c2)nc2ccccc21	broth dilution	ATCC29212		64 µg/mL
Cc1ccc(C)n1-c1ccc(-c2nnco2)cc1	broth dilution	ATCC14506	18 h	2 µg/mL
CSc1ccc(-c2nc3ccccc3[nH]2)cc1	broth dilution	ATCC29212		64 µg/mL
